FN deposition inh: inhibitors of fibronectin matrix deposition, primary screen, AH1F cells, Alexa488-fibronectin fluorescence, plate reader; inhibition, % at 12.6 µM; AH1F fibroblasts, overnight; 0.086% of 350,000 active;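 active means mean inhibition across replicates of 30% or more, regardless of how many single replicates reach that level; inconclusive means mean under 30% yet at least half of replicates reach 30%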
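Assay system: AH1F fibroblasts assembling fluorescent fibronectin matrix; Amount: 10000 AH1F cells per well; Buffer or medium: DMEM, 2% serum; Probe or stimulus: Alexa488-fibronectin, 24 nM final in well; Doses: single compound dose, delivered by pin transfer; Incubation: 1 h adhesion, overnight exposure; Measured by: fluorescence 485/525 nm; Read-out: fibronectin deposition inhibition.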
RAD52 anneal inh: RAD52 DNA annealing inhibitors, primary screen, biochemical, FRET, single point, set 2; DNA repair protein RAD52 homolog (Homo sapiens), P43351; recombinant RAD52 DNA annealing, FRET fluorescence; inhibition, % at 18.7 µM; 0.46% of 360,000 active;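 active means every replicate showing at least 50% inhibition; inconclusive means mean inhibition at least 50% but not in every replicate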
Target sequence (P43351 whole entry, looked up): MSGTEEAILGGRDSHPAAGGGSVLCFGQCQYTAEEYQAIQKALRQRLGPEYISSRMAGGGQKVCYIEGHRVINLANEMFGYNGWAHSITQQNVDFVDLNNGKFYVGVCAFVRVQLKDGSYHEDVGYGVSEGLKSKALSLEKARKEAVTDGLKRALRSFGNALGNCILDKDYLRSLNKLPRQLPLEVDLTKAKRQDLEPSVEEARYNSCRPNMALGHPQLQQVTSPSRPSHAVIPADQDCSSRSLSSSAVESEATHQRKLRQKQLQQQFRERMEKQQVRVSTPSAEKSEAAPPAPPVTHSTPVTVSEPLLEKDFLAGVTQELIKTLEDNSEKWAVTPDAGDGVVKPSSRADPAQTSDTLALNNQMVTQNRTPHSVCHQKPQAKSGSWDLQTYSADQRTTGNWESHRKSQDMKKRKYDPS
AF4-AF9 inh: inhibitors of AF4 peptide binding to AF9, primary screen, biochemical, AlphaScreen, biotin-AF4 peptide, FLAG-AF9, single point; inhibition, % at 10 µM; 0.47% of 350,000 active;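 active means every replicate reaching a set inhibition limit, whatever the replicate mean, cut at about 25% in these data; inconclusive means mean inhibition reaches that limit but some replicates miss it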
RAD54 inh: inhibitors of human RAD54 branch migration, primary screen, biochemical, fluorescence, single point. DNA repair and recombination protein RAD54-like (Homo sapiens), Q92698. RAD54 Holliday junction branch migration, FAM/BHQ fluorescence. inhibition, % at 10.4 µM. 0.14% of 360,000 active. AID 602329, 2012;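 active means mean normalized replicate activity at least 40 and at least half of replicates scoring 40 or more; inconclusive means only one of the two criteria met; inactive means mean below 40 and under half of replicates reaching 40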;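 further: inhibitors cause a drop in the FAM fluorescence signal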
Glyco luc inh: increase of ERlucT glycosylation luciferase signal, primary screen, N-linked glycosylation inhibitor project, D54 ERlucT cells, luminescence, set 2 | D54 ERlucT glycosylation luciferase reporter, 24 h; percent of 100 nM tunicamycin response | reporter increase, % at 12.5 µM | 0.23% of 360,000 active | AID 588692, 2011;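 active means mean luciferase reporter signal, scaled so untreated is 0 and the glycosylation-blocking control 100, at or above a set limit in every replicate; inconclusive means mean reaches the limit but not every replicate does; inactive means mean below the limit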;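 further: luciferase carries N-glycosylation sites so blocking glycosylation raises the light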
NSD2 HMT inh: NSD2 histone methyltransferase inhibitors, primary screen, biochemical, AlphaScreen, single concentration, set 2; Histone-lysine N-methyltransferase NSD2 (Homo sapiens), O96028; NSD2 peptide methylation, 120 min; inhibition, % at 12.5 µM; 0.54% of 310,000 active; AID 743445, 2014; in the data active means inhibition above about 50%
DNA binder FP: DNA-binding compounds via dye displacement, dose response, artefact control for RAD52 inhibitor project, biochemical, fluorescence polarization, cherry-pick; AID 652128, 2013; 8% of 1,000 active; shares compounds with RAD52 anneal inh; AC50, µM; Salmon sperm DNA/acridine orange FP displacement;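 active means fitted half-maximal concentration for signal loss at or below twice the highest dose tested, in every separate run, actives reach about 64 µM in these data; inconclusive means runs disagree, or flat partial signal loss, or poor fit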
Of the large screens only hits and unclear results are named; the others gave an inactive call (follow-up assays come after a bar, where shown); ! = not active in a repeat. Sampled rows, rich in hits. Any-hit rate of the full collection: about 1.2%.

CCN(CC)CCN(C(=O)c1ccc(C(=O)c2ccccc2)cc1)c1nc2ccc(OC)cc2s1	none
CCN(Cc1ccccc1)S(=O)(=O)c1ccc(C(=O)N(CCCN(C)C)c2nc3cc(C)cc(C)c3s2)cc1	none | DNA binder FP inactive
Cc1cc(C)n(CC(O)COc2cccc(OCC(O)Cn3nc(C)cc3C)c2)n1 (centres undefined)	none (no result: FN deposition inh, RAD52 anneal inh, AF4-AF9 inh, NSD2 HMT inh)
CCC(=O)N(C)C[C@H]1Oc2ncc(C#Cc3ccccc3OC)cc2C(=O)N([C@H](C)CO)C[C@@H]1C	none (no result: FN deposition inh, Glyco luc inh, NSD2 HMT inh)
COc1cc(CNC(C)c2ccccc2)cc(Br)c1OCc1ccc(F)cc1 (centres undefined)	RAD52 anneal inh 54 | DNA binder FP inactive
C[C@H](c1ccccc1)N1C[C@@H](COCc2ccccc2)Oc2cc(N3CC[C@H](N(C)C)C3)ccc2S1(=O)=O	RAD52 anneal inh 51 (no result: RAD54 inh, Glyco luc inh, NSD2 HMT inh) | DNA binder FP inactive
CN(C)CCN(C(=O)c1ccc2ccccc2c1)c1nc2cc3c(cc2s1)OCCO3	RAD52 anneal inh 69, AF4-AF9 inh 50 | DNA binder FP inactive
Cc1cc(=O)[nH]c(SCC(=O)c2ccc(Cl)cc2)n1	none (no result: FN deposition inh, RAD52 anneal inh, AF4-AF9 inh, RAD54 inh, Glyco luc inh)
COc1ccc(-c2cc3nc(NCCCN(C)C)n(C)c(=O)c3s2)c(C)c1	RAD52 anneal inh 55 | DNA binder FP inactive
CCN(CC)C(=O)c1csc(Nc2cccc3ccccc23)n1	none
COc1ccc(NC(=O)CCN2CCN(c3ccc(F)cc3)CC2)cc1	none | DNA binder FP inactive
Cc1nc(Nc2nc(-c3ccccc3)cc(=O)[nH]2)nc2ccccc12	RAD52 anneal inh 95, Glyco luc inh 103 (no result: AF4-AF9 inh) | DNA binder FP inactive
O=C(C[C@H]1C[C@@H]2c3cc(NC(=O)CC4CC4)ccc3O[C@@H]2[C@H](CO)O1)NCc1ccccc1F	none (no result: Glyco luc inh, NSD2 HMT inh)
CCOc1ccc2noc3c2c1C(=O)c1ccccc1-3	none (no result: RAD52 anneal inh, AF4-AF9 inh, NSD2 HMT inh)
CCN1CCN(c2cc(C)c3cc(NC(=O)c4cccs4)ccc3n2)CC1	RAD52 anneal inh 63, AF4-AF9 inh inconclusive (no result: NSD2 HMT inh) | DNA binder FP inactive
Nc1c(C(=O)NCc2ccco2)nnn1-c1ccccc1	none (no result: RAD52 anneal inh, AF4-AF9 inh)
Cc1ccc2ccc(C(Nc3ccccn3)c3ccccc3)c(O)c2n1 (centres undefined)	AF4-AF9 inh inconclusive (no result: NSD2 HMT inh)
Cc1cccn2c(=O)c3cc(C(N)=S)c(=N)n(CCCN4CCOCC4)c3nc12	RAD52 anneal inh 86 (no result: RAD54 inh) | DNA binder FP inactive
CCC(=O)Nc1ccc2c(c1)C(=O)N(C)C[C@H](OC)[C@H](C)CN(CC1CC1)[C@@H](C)CO2	none (no result: Glyco luc inh, NSD2 HMT inh)
CCN(c1ccccc1)S(=O)(=O)c1ccc(C(=O)N(CCCN(C)C)c2nc3cc4c(cc3s2)OCO4)cc1	RAD52 anneal inh 66, AF4-AF9 inh inconclusive | DNA binder FP inactive
CN(C)C(=O)c1cccc(-c2cnc3c(NC=O)cc(-c4cccc(F)c4)cn23)c1	none
C[C@@H]1CN([C@@H](C)CO)C(=O)c2cc(NS(C)(=O)=O)ccc2O[C@@H](C)CCCCO[C@@H]1CN(C)C	none (no result: Glyco luc inh, NSD2 HMT inh)
CCN1CCN(CCCNC(=O)c2ccc(/C=C3/Sc4ccccc4N(Cc4ccccc4F)C3=O)cc2)CC1	RAD52 anneal inh 76, RAD54 inh 54 | DNA binder FP inactive
Cc1cc(N2CCCC2)nc2ccc(NC(=S)NCCCN3CCC(C)CC3)cc12	RAD52 anneal inh 76 (no result: RAD54 inh, NSD2 HMT inh) | DNA binder FP inactive
COc1cccc(C(=O)NC2CC3CCCC(C2)N3CC(=O)Nc2ccccc2C(F)(F)F)c1 (centres undefined)	none
COc1cccc(-c2cnc3c(c2)C(=O)N([C@H](C)CO)C[C@H](C)[C@H](CN(C)S(=O)(=O)c2cccs2)O3)c1	none (no result: Glyco luc inh, NSD2 HMT inh)
